What all share (format): functional, cell-based
Assay [1] relates to Jurkat. In words: Cytotoxicity against human Jurkat cells after 48 hrs by MTT assay. In short, it runs like this:
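Cells seeded at line-dependent densities, held 24 h compound-free, then exposed 48 h to six 2-fold dilutions (top […]). MTT (10 mg/ml PBS solution) added for 4 h at 37 °C; DMSO-solubilized formazan read at 570 nm. Three runs in triplicate.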
For orientation: Formazan colour is commonly taken as a measure of viable cells.

The nature of assay [2]: (§1) Cytotoxicity against human MG63 cells after 48 hrs by MTT assay. The following applies: MG-63, 48 h. In outline: (§2)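 Cells seeded at densities suited to their growth and incubated 24 h compound-free. They were then treated 48 h with six 2-fold serial dilutions, top […]. Viability was measured by MTT (added from a 10 mg/ml PBS solution; 4 h, 37 °C), followed by centrifugation, DMSO dissolution and A570. Run thrice in triplicate; mean ± SD, n = 3.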

For assay [3], the system named is MG-63. Described as §1. In outline:
as §2

A short description of assay [4]: (§3) Cytotoxicity against human COLO320DM cells after 48 hrs by MTT assay. The following applies: COLO 320DM. In outline: (§4)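 Jurkat and Colo 320DM grown in RPMI 1640 with 10% FBS and 1% ampicillin; A549 in 90% DMEM with 10% FBS. Cells seeded at line-dependent densities, held 24 h compound-free, then exposed 48 h to six 2-fold dilutions (top […]). MTT (10 mg/ml PBS solution) added for 4 h at 37 °C; DMSO-solubilized formazan read at 570 nm. Three runs in triplicate.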

In assay [5] the test system is COLO 320DM. The description is as §3. In short, it runs like this:
as §4

For assay [6], the system named is NCI-H23. Briefly: Cytotoxicity against human NCI-H23 cells after 48 hrs by MTT assay. The following applies: for IC50: NCI-H23, 48 h. In outline:
as §2

In assay [7] the test system is A549. Briefly: Cytotoxicity against human A549 cells after 48 hrs by MTT assay. The following applies: for IC50: A549, 48 h. In outline: as §4
The test system of assay [8] is MG-63. In words: Cytotoxicity against human MG63 cells at 250 uM after 48 hrs by MTT assay.
In assay [9] the test system is NCI-H23. Briefly: Cytotoxicity against human NCI-H23 cells at 250 uM after 48 hrs by MTT assay.
Assay [10] deals with MG-63. Briefly: Cytotoxicity against human MG63 cells at 500 uM after 48 hrs by MTT assay.
The subject of assay [11] is COLO 320DM. Briefly: Cytotoxicity against human COLO320DM cells at 500 uM after 48 hrs by MTT assay.
In assay [12] the test system is A549. Briefly: Cytotoxicity against human A549 cells at 500 uM after 48 hrs by MTT assay.
Assay [13] concerns Jurkat. In words: Cytotoxicity against human Jurkat cells at 200 uM after 48 hrs by MTT assay.
Assay [14] has as its system COLO 320DM. Briefly: Cytotoxicity against human COLO320DM cells at 200 uM after 48 hrs by MTT assay.
Assay [15] has as its system A549. In words: Cytotoxicity against human A549 cells at 200 uM after 48 hrs by MTT assay.
Assay [16] deals with Jurkat. Briefly: Cytotoxicity against human Jurkat cells at 100 uM after 48 hrs by MTT assay.
In assay [17] the test system is NCI-H23. In words: Cytotoxicity against human NCI-H23 cells at 500 uM after 48 hrs by MTT assay.
Assay [18] has as its system Jurkat. In words: Cytotoxicity against human Jurkat cells at 500 uM after 48 hrs by MTT assay.

Broadly, the IC50 is the concentration at which inhibition is half-maximal.

Active and inactive are the calls of the source. The rule behind the calls is not given here.

In the case of `CCCCOP(=O)(OCCCC)C(Nc1cccc(Cl)c1)c1ccc2c(c1)OCO2` (stereo unspecified), the IC50 in the assay on Jurkat [1] was > 500 µM; in assay [2], 108 µM; in assay [4], 93 µM; in the assay with NCI-H23 [6], 77.2 µM; in the assay with A549 [7], 263 µM. Moreover, the inhibition entry in the assay on Jurkat [1], in the assay on MG-63 [3], in the assay on COLO 320DM [5], in the assay with NCI-H23 [6] and in the assay with A549 [7] was “Dose-dependent effect” in each case.

Regarding `COc1cccc2c1C(=O)c1c(O)c3c(c(O)c1C2=O)C[C@@](O)(C(=O)CO)C[C@@H]3O[C@H]1C[C@H](N)[C@H](O)[C@H](C)O1` [DOXORUBICIN], the IC50 was 3.17 µM in assay [2] and 4 µM with A549 [7]. Further, the inhibition result with MG-63 [3] and in the assay on A549 [7] was “Dose-dependent effect” in each case.

With `CCCCOP(=O)(OCCCC)C(Nc1ccc2c(c1)OCO2)c1ccc2c(c1)OCO2` (stereo unspecified), the results for the 50% inhibitory concentration (IC50) (in the assay on Jurkat [1]; in assay [4]; with A549 [7]) were 80 µM, 66.5 µM and 192 µM, respectively. Also, the inhibition entry in the assay with Jurkat [1], in the assay on COLO 320DM [5] and in the assay on A549 [7] was “Dose-dependent effect” in each case. Further, the inhibition result in the assay with MG-63 [8] and in the assay with NCI-H23 [9] was “inactive” in each case.

In assay [4], `O=c1[nH]cc(F)c(=O)[nH]1` [FLUOROURACIL] returned an IC50 of 2 µM. For the same compound, the inhibition entry with COLO 320DM [5] is “Dose-dependent effect”.

Consider `O=P(Oc1ccccc1)(Oc1ccccc1)C(Nc1cccc(F)c1)c1ccc2c(c1)OCO2` (stereo unspecified), for which the figures for the IC50 in the assay on Jurkat [1] and with NCI-H23 [6] were 490 µM and 48.2 µM, respectively. Further, the inhibition entry in the assay on Jurkat [1] and in the assay with NCI-H23 [6] was “Dose-dependent effect” throughout. The inhibition result with MG-63 [10], with COLO 320DM [11] and in the assay on A549 [12] was “inactive” throughout.

On to `CCOP(=O)(OCC)C(Nc1ccccc1)c1ccc(OC)cc1` (stereo unspecified), for which the inhibition entry in the assay on Jurkat [13], in the assay on COLO 320DM [14] and in the assay on A549 [15] was “inactive” each time. Moreover, the half-inhibitory concentration (IC50) stood at 106 µM in assay [2] and 53.8 µM in the assay with NCI-H23 [6]. Besides, the inhibition entry with MG-63 [3] and with NCI-H23 [6] was “Dose-dependent effect” each time.

For `CCCCOP(=O)(OCCCC)C(N[C@H](C)c1ccccc1)c1ccc2c(c1)OCO2` (stereo partly specified), the concentration for half-maximal inhibition (IC50) in the assay on Jurkat [1] was 4 µM; in assay [2] it was 13.6 µM; in [4], 15.8 µM; in the assay on NCI-H23 [6], 28.6 µM; with A549 [7], 43.4 µM. Besides, the inhibition result with Jurkat [1], with MG-63 [3], in the assay on COLO 320DM [5], in the assay with NCI-H23 [6] and in the assay on A549 [7] was “Dose-dependent effect” each time.

As for `CCOP(=O)(OCC)C(Nc1c(C)cccc1C)c1ccc2c(c1)OCO2` (stereo unspecified), the half-inhibitory concentration (IC50) in the assay on Jurkat [1] was > 500 µM; in assay [2] it was 114 µM; in assay [4], 105 µM; in the assay with NCI-H23 [6] it was 248 µM; with A549 [7], > 500 µM. Also, the inhibition entry in the assay on Jurkat [1], in the assay on MG-63 [3], in the assay with COLO 320DM [5], with NCI-H23 [6] and with A549 [7] was “Dose-dependent effect” throughout.

Turning to `CC/C(=C(\c1ccccc1)c1ccc(OCCN(C)C)cc1)c1ccccc1`, the inhibition result in the assay on Jurkat [1] is “Dose-dependent effect”.

On to `CCOP(=O)(OCC)C(Nc1ccccc1)c1ccc2c(c1)OCO2` (stereo unspecified), for which the IC50 is > 500 µM in the assay on Jurkat [1]; 68.8 µM in assay [2]; 92 µM in [4]; 65.8 µM with NCI-H23 [6]; 134 µM in the assay on A549 [7]. In addition, the inhibition result in the assay on Jurkat [1], in the assay on MG-63 [3], in the assay on COLO 320DM [5], in the assay on NCI-H23 [6] and in the assay on A549 [7] was “Dose-dependent effect” in each case.

Turning to `CCOP(=O)(OCC)C(Nc1ccccc1)c1ccc(OC)c(OC)c1` (stereo unspecified), the inhibition result in the assay on Jurkat [16] was “inactive”. Moreover, the IC50 worked out at 34 µM in [2], 36.4 µM in assay [4], 39.5 µM in the assay on NCI-H23 [6] and 74.1 µM in the assay with A549 [7]. The inhibition result in the assay with MG-63 [3], in the assay on COLO 320DM [5], with NCI-H23 [6] and with A549 [7] was “Dose-dependent effect” each time.

Take `CCCCOP(=O)(OCCCC)C(Nc1ccccc1C)c1ccc2c(c1)OCO2` (stereo unspecified): the concentration for half-maximal inhibition (IC50) in the assay on Jurkat [1] was > 500 µM. Also, the inhibition result in the assay with Jurkat [1] was “Dose-dependent effect”. Further, the inhibition result in the assay on MG-63 [10], with COLO 320DM [11], with NCI-H23 [17] and in the assay with A549 [12] was “inactive” throughout.

On to `CCCCOP(=O)(OCCCC)C(Nc1cccc(F)c1)c1ccc2c(c1)OCO2` (stereo unspecified), for which the IC50 in the assay on Jurkat [1] is > 500 µM; in [2] it was 122 µM; in assay [4] it was 80.3 µM; in the assay with NCI-H23 [6], 95.8 µM; with A549 [7] it was 364 µM. In addition, the inhibition result with Jurkat [1], with MG-63 [3], in the assay with COLO 320DM [5], with NCI-H23 [6] and in the assay on A549 [7] was “Dose-dependent effect” in each case.

As to `CCCCOP(=O)(OCCCC)C(N[C@@H](C)c1ccccc1)c1ccc2c(c1)OCO2` (stereo partly specified), the inhibition result in the assay with Jurkat [18], in the assay with MG-63 [10], with COLO 320DM [11], with NCI-H23 [17] and in the assay on A549 [12] was “inactive” each time.

For the compound `CCOP(=O)(OCC)C(Nc1ccccc1)c1ccc(OC)c(O)c1` (stereo unspecified), the IC50 came out at 57 µM in the assay with Jurkat [1]; 37.5 µM in assay [2]; 47.9 µM in [4]; 39.7 µM in the assay with NCI-H23 [6]; 62.4 µM in the assay on A549 [7]. Moreover, the inhibition entry in the assay with Jurkat [1], in the assay with MG-63 [3], in the assay with COLO 320DM [5], in the assay on NCI-H23 [6] and in the assay on A549 [7] was “Dose-dependent effect” in each case.

Turning to `CO[C@@]12[C@H](COC(N)=O)C3=C(C(=O)C(C)=C(N)C3=O)N1C[C@@H]1N[C@@H]12` [MITOMYCIN], in the assay with NCI-H23 [6], the inhibition entry was “Dose-dependent effect” and the half-inhibitory concentration (IC50) was 2 µM.

On to `CCOP(=O)(OCC)C(Nc1ccccc1O)c1ccc2c(c1)OCO2` (stereo unspecified), for which the IC50 with Jurkat [1] is > 500 µM; in assay [2] it was 115 µM; in assay [4], 79.4 µM; in the assay with NCI-H23 [6], 190 µM; with A549 [7] it was 278 µM. Also, the inhibition entry in the assay with Jurkat [1], with MG-63 [3], in the assay with COLO 320DM [5], in the assay on NCI-H23 [6] and in the assay with A549 [7] was “Dose-dependent effect” each time.

Take `CCOP(=O)(OCC)C(Nc1ccccc1)c1ccc([N+](=O)[O-])cc1` (stereo unspecified): the inhibition entry in the assay with Jurkat [16] was “inactive”. Besides, the IC50 was 31.9 µM in [2], 42.1 µM in [4], 37.4 µM with NCI-H23 [6] and 57.5 µM with A549 [7]. In addition, the inhibition entry with MG-63 [3], in the assay on COLO 320DM [5], in the assay with NCI-H23 [6] and in the assay on A549 [7] was “Dose-dependent effect” each time.

In the case of `CCOP(=O)(OCC)C(Nc1ccccc1)c1ccc(F)cc1` (stereo unspecified), the inhibition entry in the assay with Jurkat [18], in the assay with MG-63 [10], in the assay on NCI-H23 [17] and with A549 [12] was “inactive” each time. Besides, in [4], the 50% inhibitory concentration (IC50) came out at 160 µM. For the same compound, in the assay with COLO 320DM [5], the inhibition entry is “Dose-dependent effect”.

(Values after ChEMBL document CHEMBL3108680, “Diversity-oriented synthesis of α-aminophosphonates: a new class of potential anticancer agents” (Eur J Med Chem, 2013).)
